# Screening results as filed in PubChem.
# T cell HTS – modulates CD8 T cell binding to vesicles; response (vesicle binding), % at 7 µM; 2C CD8+ T cell-vesicle binding, flow cytometry; active compounds read low; actives 0.068% (n = 330,000);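 active = response, share of CD8 T cells binding vesicles, and their 90th percentile fluorescence all below set limits, cut at about 80% in these data, passing the limit was not always enough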;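 also: values below 100% mean blocked vesicle binding to the CD8+ T cells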
#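 incubation = binding step 1.5 h, 37 °C, antibody labelling 20 min, ice | test system = 2C mouse CD8+ T cells | read-out basis = percent CD8+ FL2 mean versus row control | controls = Peptide-free naked vesicles (low) and QL9 vesicles with 0.7% DMSO vehicle (high) | detection = flow cytometry of vesicle-bound cells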
# SKN-1 block – blocks SKN-1 activity in C. elegans; C. elegans VP596 Pgst-4::GFP/RFP ratio, acrylamide-induced, 24 h; inhibition, % at 21.8 µM; actives 0.49% (n = 360,000);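 active = interference check ratio from 0.5 to 1.5 plus GFP to RFP signal ratio inhibition reaching or exceeding a fixed threshold, cut at about 30% in these data, passing the limit was not always enough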
# GRK2 aptamer HTS – inhibitors of human GRK2 displacing RNA aptamer; P25098; bead flow cytometry, FAM-aptamer displacement from GRK2; inhibition of aptamer binding, % at 10 µM; actives 0.59% (n = 330,000);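 active = inhibition of aptamer binding above 40%, roughly 3 SD of noise, on plates passing a quality check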;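 also: median bead fluorescence of bound FAM aptamer so fluorescent compounds give negative values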
# Rin1-Abl PPI inh – blocks binding of human Rin1 to Abl. actives 0.4% (n = 360,000). inhibition, % at 7.35 µM. TR-FRET Rin1/Abl binding, biochemical. P00519+Q13671; in the data active = inhibition above about 5%, passing the limit was not always enough
# Myeloid diff 2 – myeloid differentiation induction. actives 1% (n = 360,000). calls only at 10 µM. ER-HoxA9 myeloid progenitors, lysozyme-GFP differentiation, flow cytometry;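 active = normalized GFP-positive differentiation at or above the plate's own cutoff, the solvent-only control mean plus 3 SD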;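 also: cells exposed to compound for four days before flow analysis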
# Rce1 inh – inhibitors of yeast Ras-converting enzyme; Q03530; yeast membranes, quenched prenylated peptide cleavage fluorescence; calls only; actives 0.27% (n = 290,000); AID 2563;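 active = fall in fluorescence gain of 50% or more versus controls, with final raw signal at or below 3038400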;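 also: plate controls were neutral control wells for no effect and wells lacking membranes for full effect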
# Myeloid diff CP1 – compounds promoting myeloid differentiation; actives 2% (n = 2,300); shares compounds with Myeloid diff 2; ER-HoxA9 myeloid progenitors, GFP/Mac1 double-positive flow; calls only;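 active = share of green or green-and-red cells above 9 and 9% in run 1 or 4 and 3% in run 2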
# GFP autofluor – compound fluorescence in myeloid differentiation counter-screen | ER-HoxA9 myeloid progenitors, no estrogen, GFP autofluorescence flow cytometry; vehicle wells 0%, positive control 100% | AID 651707 | actives 7.4% (n = 2,300) | shares compounds with Myeloid diff 2 | fluorescence response, % (concentration not given with the values);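 active = over 5% cells positive for green fluorescent reporter, or over 2% positive for both it and APC stain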;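 also: range taken on the double positive population between DMSO and positive control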
# The depositor's hits bear a star; i = inactive; x = no result given; + = active, no number. Most compounds without a hit are left out; they make up all but 2.6% or so of the library.
SMILES,T cell HTS,SKN-1 block,GRK2 aptamer HTS,Rin1-Abl PPI inh,Myeloid diff 2,Rce1 inh,Myeloid diff CP1,GFP autofluor
O=C(NCCO)Nc1ccc(Cl)cc1,111.4,-2.9,0.0,0.0,i,i,x,x
COC(=O)C1=CNC=C(C(=O)OC)C1c1ccccc1Cl,173.7,-8.8,0.0,0.2,i,x,x,x
S=C(Nc1ccc(Oc2ccccc2)cc1)N(CCCN1CCOCC1)Cc1ccccn1,127.6,-3.1,0.0,-3.8,+,i,i,0.0
OCC[C@H]1NCc2cc(CO)cc(-c3ccccc3)c21,x,-15.9,x,-0.2,i,x,i,0.7
CCn1nc(C(=O)OCC(=O)Nc2nc(-c3ccc(OC)cc3)cs2)c2ccccc2c1=O,587.0,12.2,x,2.9,+,i,i,0.0
CCOC(=O)CCN(Cc1ccccc1)S(=O)(=O)c1csc(C(N)=O)c1,378.4,-7.9,0.0,0.9,i,i,x,x
CCn1c(/C=C/c2c[nH]c3ccccc23)nc2ccccc2c1=O,225.3,-4.0,0.0,0.3,i,i,x,x
O=C1c2ccccc2C(=O)C1Cc1cccc2ccccc12,353.5,-6.4,0.0,-2.5,i,i,i,0.0
O=C(Nc1ccc(Nc2ccccc2)cc1)c1ccc(Cl)cc1,i,11.9,3.0,0.6,i,x,x,x
CCC[C@@H]1C[C@@]1(CCC)[C@@H](NP(=O)(c1ccccc1)c1ccccc1)c1ccc(C(=O)OC)cc1,470.8,x,1.0,x,x,i,x,x
COc1ccc(N2CCN(C(=O)c3ccc(C)c(Cl)c3)CC2)cc1,340.1,-13.5,1.0,-1.0,i,i,i,0.0
CCN(CC)C(=O)C(=O)c1cccn1-c1cccc(OC)c1C#N,206.0,13.7,3.0,4.3,i,i,x,x
Cc1ccnc(NC(=O)CS(=O)(=O)c2ccccc2)c1,199.6,19.2,0.0,-1.6,i,i,x,x
CCOc1ccc(S(=O)(=O)Nc2ccccc2C(=O)N(C)C2CCN(C)CC2)cc1,437.0,2.0,2.0,4.8,i,x,i,0.0
O=C(Nc1ccc2c(c1)OCO2)C1CCN(S(=O)(=O)c2ccc3c(c2)OCCO3)CC1,460.8,-11.2,0.0,3.6,i,i,i,0.3
O=C(/C=C/Nc1ccc(F)cc1)c1ccc(Br)cc1,103.1,6.8,4.0,1.9,i,i,x,x
COc1cc(/C=N/NC(=O)C(=O)NCc2ccco2)cc(Cl)c1O,123.6,14.9,5.0,-3.1,i,i,x,x
CC(=O)Nc1nc(-c2ccccc2)nc(-c2ccccc2OC(C)=O)n1,572.3,30.6,3.0,5.8,+,i,i,0.0
C/C=C/C=C/C(=O)N1CC2(CC(c3cccc(NC(=O)/C=C/C)c3)=NO2)C[C@@H]1C(N)=O (some centres undefined),330.9,-1.6,0.0,2.7,i,i,x,x
Cn1nnc2cc(C(=O)N3CCN(c4ccccn4)CC3)ccc21,201.1,15.2,0.0,2.7,i,i,x,x
CNc1ccc(C(O)(C(F)(F)F)C(F)(F)F)cc1C(O)(C(F)(F)F)C(F)(F)F,225.2,-28.3,0.0,3.9,+,i,i,0.9
CCN(CC(=O)Nc1ccc2c(c1)OCCO2)C(=O)c1ccc([N+](=O)[O-])s1,850.0,-3.7,2.0,-4.1,i,x,x,x
CC(=O)Nc1nnc(Cc2c[nH]c3ccccc23)s1,132.2,-0.9,0.0,2.2,x,i,x,x
Cc1cccn2c(=O)c3cc(C(=O)NCc4ccc(F)cc4)c(=N)n(CC4CCCO4)c3nc12 (centres undefined),396.0,-10.6,7.0,-7.5,i,i,x,x
COc1ccc(Cl)cc1NC(=O)C1CSC(c2ccncc2)=N1 (centres undefined),603.5,12.0,0.0,0.7,+,i,i,0.4
SMILES,T cell HTS,SKN-1 block,GRK2 aptamer HTS,Rin1-Abl PPI inh,Myeloid diff 2,Rce1 inh,Myeloid diff CP1,GFP autofluor
COc1ccc(C2CC(C(F)(F)F)n3nc(C(=O)O)c(Cl)c3N2)cc1OC (centres undefined),682.2,-8.6,0.0,0.3,i,i,i,0.0
Cc1ccc2ccccc2c1C(O)c1ncc(-c2ccc(Cl)cc2)[nH]1 (centres undefined),x,12.8,x,3.5,i,x,x,x
COC(=O)c1ccc(C(=O)OC)c(NC(=S)N2CCN(C(=O)C3CCCO3)CC2)c1 (centres undefined),301.2,1.7,0.0,4.2,i,i,x,x
O=[N+]([O-])c1ccccc1/C=C/CN1CCCCC1,x,-9.7,0.0,-2.5,i,i,i,0.0
O=C(/C=C/c1c(Cl)nc2ccccn12)Nc1ccc(F)cc1,562.6,6.3,4.0,3.8,i,i,x,x
Cc1ccc(C(C(=O)NC2CCCCC2)N(C(=O)Cc2c[nH]c3ccccc23)c2ccccc2)o1 (centres undefined),698.2,5.7,0.0,-2.7,+,i,i,0.3
CC1CCCCN1CCNC(=O)CCc1nnc2n(Cc3ccccc3)c(=O)c3ccccc3n12 (centres undefined),150.4,-1.1,0.0,2.1,i,i,x,x
CCOC(=O)/C=C1\SCC(=O)N1CC(=O)NC1CCCCC1,223.6,0.2,1.0,0.7,+,i,i,0.3
O=C(Nc1cc(Br)ccc1O)c1cc(-c2ccco2)on1,426.8,14.8,0.0,-1.3,i,i,i,0.5
FC(F)(F)c1cccc(NC(=S)N(CCCN2CCCC2)Cc2cccn2Cc2ccc(Cl)cc2)c1,159.9,-2.9,0.0,0.1,+,i,i,41.2*
CCOC(=O)COc1coc(CN2CCN(c3ccc(F)cc3)CC2)cc1=O,240.6,-0.2,1.0,-1.7,i,i,x,x
Cc1cnc(NC(=O)Cc2ccccc2Cl)s1,201.4,2.2,0.0,-2.0,i,i,i,0.0
O=C(O)c1ccccc1Nc1ccc([N+](=O)[O-])cc1,130.4,3.4,0.0,-4.7,i,i,+,0.7
CC(=O)NCC1(c2ccccc2)CCN(CC2COc3ccccc3O2)CC1 (centres undefined),x,-5.9,x,5.9,i,x,x,x
CCC(CC)C(=O)N(C)c1c(C)nc2c(OCC=C(C)C)cccn12,x,3.4,x,1.7,i,x,x,x
COc1cccc(COC(=O)c2cc(S(=O)(=O)N3CCOCC3)ccc2Cl)c1OC,x,5.4,x,0.9,i,x,x,x
Cc1ccccc1NS(=O)(=O)c1ccc(OCC(=O)N2CCCCC2)cc1,465.8,9.2,0.0,3.3,+,i,i,0.0
